Source: PubChem BioAssay
HTRA1 inh: HTRA1 serine protease inhibitors, primary screen, biochemical, fluorescence polarization, HTS | AID 504803, 2011 | 340,000 tested, 0.5% active | inhibition, % at 5.96 µM | recombinant HTRA1, FP-rhodamine activity-based probe; in the data active = inhibition above about 36%
SIAE primary: human SIAE inhibitors, primary screen, biochemical, fluorescence polarization, FP-Rh probe, 1536-well HTS. SIAE FP-Rh probe binding. 370,000 tested, 0.69% active. AID 1053197, 2014. inhibition, % at 9.66 µM. Sialate O-acetylesterase (Homo sapiens), Q9HAT2;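 active = inhibition above a cutoff: mean of compounds within the control limits plus 3 SD of those, cut at about 17% in these data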
Target sequence (Q9HAT2 whole entry, looked up): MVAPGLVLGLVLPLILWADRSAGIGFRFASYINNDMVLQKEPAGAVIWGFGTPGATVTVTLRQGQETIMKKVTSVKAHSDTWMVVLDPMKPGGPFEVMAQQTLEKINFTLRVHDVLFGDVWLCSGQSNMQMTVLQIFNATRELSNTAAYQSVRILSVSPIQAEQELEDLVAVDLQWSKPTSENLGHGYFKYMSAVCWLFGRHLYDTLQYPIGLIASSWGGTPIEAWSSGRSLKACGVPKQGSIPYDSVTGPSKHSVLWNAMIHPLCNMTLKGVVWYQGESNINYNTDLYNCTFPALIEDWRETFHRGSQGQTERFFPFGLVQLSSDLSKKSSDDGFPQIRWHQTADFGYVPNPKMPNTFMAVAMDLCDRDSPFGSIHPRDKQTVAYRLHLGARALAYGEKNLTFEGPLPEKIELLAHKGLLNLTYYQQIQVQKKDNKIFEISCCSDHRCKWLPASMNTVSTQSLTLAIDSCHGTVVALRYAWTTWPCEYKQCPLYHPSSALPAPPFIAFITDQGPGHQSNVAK
DAGLB inh: DAGLB lipase inhibitors, primary screen, biochemical, fluorescence, HTS | Diacylglycerol lipase-beta (Homo sapiens), Q8NCG7 | HEK293T DAGLB membrane lysate, EnzChek fluorogenic substrate | inhibition, % at 5.17 µM | 340,000 tested, 0.059% active | AID 504411, 2011; in the data active = inhibition above about 34%
TCR CD3 inh: inhibitors of human TCR-CD3 interaction, primary screen, biochemical, fluorescence, TAMRA-labeled TCR probe; 360,000 tested, 0.37% active; T-cell receptor (TCR); inhibition, % at 9.4 µM; in the data active = inhibition above about 19%;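 also: recombinant mutant TCR 2C K166C tagged with TAMRA read by polarization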
mABHD4 FP: ABHD4 inhibitors, primary screen, biochemical, fluorescence polarization, mouse | (Lyso)-N-acylphosphatidylethanolamine lipase (Mus musculus), Q8VD66 | purified mABHD4, FP-Rh probe fluorescence polarization | inhibition, % at 8.92 µM | 370,000 tested, 0.54% active | AID 720543, 2013;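 active = inhibition exceeding the mean over every tested compound plus 3 SD, cut at about 30% in these data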
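Assay system: wild-type mouse ABHD4 protein; compound: single nominal dose of 8.92 µM, 0.89% DMSO final; schedule: 45 min + 60 min at 25 °C; measured by: FP readout, ex 525 nm / em 598 nm; evaluation: % inhibition of FP-Rh probe binding versus controls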
ABHD4 confirm: ABHD4 inhibitors, retest, confirmation, biochemical, fluorescence polarization, mouse; inhibition, % at 8.92 µM; purified mABHD4, FP-Rh probe fluorescence polarization; AID 720658, 2013; shares compounds with mABHD4 FP; 1,800 tested, 55% active;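 active = mean inhibition across replicates above the hit cutoff set in the primary screen, cut at about 30% in these data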
A number is an active result. Sampled rows, rich in hits. Any-hit rate of the full collection: about 1.6%.

Cc1c(C(=O)NN2CCCCC2)nn(-c2ccc(Cl)cc2Cl)c1-c1ccc(Cl)cc1 was read as SIAE primary inactive and mABHD4 FP inactive.
Screening O=C(NCCc1ccccc1)c1ccc2c(=O)[nH]c3c(C(=O)NCC4CCCO4)sc(=S)n3c2c1 (stereo not drawn) returned HTRA1 inh inactive, SIAE primary inactive, DAGLB inh inactive, TCR CD3 inh inactive, mABHD4 FP 50.0 and ABHD4 confirm 36.1.
`CCOC(=O)C1=C(SCC)c2cc3c(n2C1=O)CCCC3` gave HTRA1 inh inactive, SIAE primary inactive, DAGLB inh inactive, TCR CD3 inh inactive, mABHD4 FP 35.8 and ABHD4 confirm 75.0.
For O=C(N[C@H]1C[C@@H]2O[C@H](CO)CC[C@@H]2O[C@@H]1CCc1ccc(-c2cccnc2)cc1)c1cccc(F)c1 the results were SIAE primary inactive and mABHD4 FP inactive.
CCOc1ccc(-n2c(SCC(=O)c3ccc4ccccc4c3)nnc2-c2cccc(Cl)c2)cc1 was read as SIAE primary inactive and mABHD4 FP inactive.
Screening CCCCCCCCn1ccc(=N)cc1 returned HTRA1 inh inactive, SIAE primary inactive, DAGLB inh inactive, TCR CD3 inh inactive and mABHD4 FP inactive.
Cc1nn(Cc2ccccc2)c2c1C(c1ccc(Cl)cc1)C(C#N)=C(N)O2 (stereo not drawn) was read as HTRA1 inh inactive, SIAE primary inactive, DAGLB inh inactive, TCR CD3 inh inactive, mABHD4 FP 34 and ABHD4 confirm inactive.
`O=c1c(-c2ccco2)nc2ccccc2n1C(c1ccccn1)c1nc2ccccc2[nH]1` (stereo not drawn) gave SIAE primary inactive, TCR CD3 inh inactive, mABHD4 FP 37.6 and ABHD4 confirm inactive.
Screening Cc1ccccc1NC(=O)Cc1nc(COC(=O)c2cccc([N+](=O)[O-])c2)cs1 returned HTRA1 inh inactive, SIAE primary inactive, DAGLB inh inactive, TCR CD3 inh inactive, mABHD4 FP 54.0 and ABHD4 confirm 41.5.
For COc1cccc(/C=N/Nc2nccnc2Cl)c1O the results were HTRA1 inh inactive, SIAE primary inactive, DAGLB inh inactive, TCR CD3 inh inactive, mABHD4 FP 29.9 and ABHD4 confirm 41.1.
Screening CCOC(=O)c1c(-c2ccc(-c3ccccc3)cc2)csc1NC(=O)CNCCN(C)C returned HTRA1 inh inactive, SIAE primary inactive, DAGLB inh inactive, TCR CD3 inh inactive, mABHD4 FP 30.2 and ABHD4 confirm 43.1.
`Cc1cccc(Nc2nc(NCc3ccco3)c3ccccc3n2)c1` gave HTRA1 inh inactive, SIAE primary 22.6, DAGLB inh inactive, TCR CD3 inh inactive, mABHD4 FP 39.3 and ABHD4 confirm 46.0.
For Oc1ccc(Cc2ccccc2)c2cccnc12 the results were SIAE primary inactive, TCR CD3 inh inactive and mABHD4 FP inactive.
For C[C@@H]1ON(C)[C@H]2C[C@H]3c4[nH]c5c(-c6ccc(C(F)(F)F)cc6)cccc5c4CCN3C(=O)[C@@H]12 the results were SIAE primary inactive, TCR CD3 inh inactive, mABHD4 FP 29.6 and ABHD4 confirm inactive.
`O=C1C(Cl)=C(N2CCCCCC2)C(=O)N1c1ccccc1` gave HTRA1 inh inactive, SIAE primary inactive, DAGLB inh inactive, TCR CD3 inh inactive and mABHD4 FP inactive.
For CCOC(=O)C1=C(C(=O)OCC)C2N(Cc3ccccc3)c3ccccc3[C@@]23C[C@@H](C(=O)OC)N(S(=O)(=O)c2ccc(C(F)(F)F)cc2)C3=N1 (stereo partly drawn) the results were SIAE primary inactive, TCR CD3 inh inactive and mABHD4 FP inactive.
CC(=NNC(=O)c1cc(C)nc2ccccc12)c1ccc(N2CCOCC2)cc1 was read as HTRA1 inh inactive, SIAE primary inactive, DAGLB inh inactive, TCR CD3 inh inactive and mABHD4 FP inactive.
`Cc1ccc(CN2CCN(/N=C/c3ccc(O)c(O)c3)CC2)cc1` gave HTRA1 inh inactive, SIAE primary inactive, DAGLB inh inactive, TCR CD3 inh inactive, mABHD4 FP 31 and ABHD4 confirm 54.
Screening CN1CCC(N[C@@H](Cc2c[nH]c3ccccc23)C(=O)NCCCc2ccccc2)(C(=O)NCCc2c[nH]c3ccccc23)CC1 returned SIAE primary inactive and mABHD4 FP inactive.
